The source made the active and inactive calls. The calls are words filed in the database; no cut-off is given here.
Assays:
[1] = Cytotoxicity against human H1299 cells after 72 hrs by AlamarBlue assay; format: functional, cell-based; conditions: NCI-H1299, 72 h
Method in brief: (§1)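 Growth inhibition read by alamarBlue. After reagent addition, plates were held 6 h at 37 °C and absorbance read at 570 and 600 nm. IC50 was derived from dose-response curves over 6 or 7 drug concentrations by the median-effect method. Values are mean and STDEV of three to six independent experiments.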

PC-3 = test: Cytotoxicity against human PC3 cells after 72 hrs by AlamarBlue assay; format: functional, cell-based; conditions: PC-3, 72 h; method in brief: as §1
CCRF-CEM [2] = test: Ratio of IC50 for human vinblastine-resistant CCRF-CEM cells to IC50 for human CCRF-CEM cells; format: functional
Method in brief: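 Ratio of alamarBlue IC50 values, determined in the CCRF-CEM/VBL vinblastine-resistant subline and in the parental CCRF-CEM line.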

CCRF-CEM [3] = test: Cytotoxicity against human vinblastine-resistant CCRF-CEM cells after 72 hrs by AlamarBlue assay; format: functional, cell-based; method in brief: as §1
CCRF-CEM [4] = test: Cytotoxicity against human CCRF-CEM cells after 72 hrs by AlamarBlue assay; format: functional, cell-based; method in brief: as §1
HCT-116 = test: Cytotoxicity against human HCT116 cells after 72 hrs by AlamarBlue assay; format: functional, cell-based; conditions: HCT-116, 72 h; method in brief: as §1
[5] = Cytotoxicity against human H460 cells after 72 hrs by AlamarBlue assay; format: functional, cell-based; conditions: NCI-H460, 72 h; method in brief: as §1
[6] = Induction of DNA cross-linking activity in pEGFP-N1 DNA (unknown origin) at 20 uM after 2 hrs by alkaline agarose gel shift assay
Method in brief: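 pEGFP-N1 plasmid DNA incubated with compound at 1, 10 or 20 µM in binding buffer (30 mM NaCl/10 mM sodium phosphate pH 7.4, 10 mM EDTA) for 2 h at 37 °C. DNA then linearized with BamHI for 6 h, ethanol-precipitated and run on alkaline agarose gel. Cross-linked double-stranded DNA was scored against single-stranded DNA. Melphalan (1 and 10 µM) was the positive control.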

NCI-H460 [7] = test: Induction of apoptosis in human H460 cells assessed as late apoptotic cells at 2 uM after 24 hrs using Annexin V/propidium iodide staining by flow cytometry (reference value: 7%); format: functional
NCI-H460 [8] = test: Induction of apoptosis in human H460 cells assessed as early apoptotic cells at 2 uM after 48 hrs using Annexin V/propidium iodide staining by flow cytometry (reference value: 2%); format: functional
NCI-H460 [9] = test: Induction of apoptosis in human H460 cells assessed as necrotic cells at 2 uM after 24 hrs using Annexin V/propidium iodide staining by flow cytometry (reference value: 0.6%); format: functional
NCI-H460 [10] = test: Induction of apoptosis in human H460 cells assessed as late apoptotic cells at 2 uM after 72 hrs using Annexin V/propidium iodide staining by flow cytometry (reference value: 7%); format: functional
NCI-H460 [11] = test: Induction of apoptosis in human H460 cells assessed as early apoptotic cells at 2 uM after 24 hrs using Annexin V/propidium iodide staining by flow cytometry (reference value: 2%); format: functional
NCI-H460 [12] = test: Induction of apoptosis in human H460 cells assessed as early apoptotic cells at 2 uM after 72 hrs using Annexin V/propidium iodide staining by flow cytometry (reference value: 2%); format: functional
[13] = Cell cycle arrest in human H460 cells assessed as accumulation at G2/M phase after 24 hrs using propidium iodide staining by flow cytometry; format: functional, cell-based; conditions: NCI-H460
Method in brief: (§2)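 H460 cells exposed to 0.25, 0.5, 1 or 2 µM for 24 h, then stained with […] propidium iodide in PBS with 0.1 mg/mL RNase A and 1% Triton X-100. DNA content and phase distribution read by flow cytometry. Values are the mean of 3 independent experiments.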

NCI-H460 [14] = test: Induction of apoptosis in human H460 cells assessed as necrotic cells at 2 uM after 72 hrs using Annexin V/propidium iodide staining by flow cytometry (reference value: 0.6%); format: functional
NCI-H460 [15] = test: Induction of apoptosis in human H460 cells assessed as necrotic cells at 2 uM after 48 hrs using Annexin V/propidium iodide staining by flow cytometry (reference value: 0.6%); format: functional
NCI-H460 [16] = test: Induction of apoptosis in human H460 cells assessed as late apoptotic cells at 2 uM after 48 hrs using Annexin V/propidium iodide staining by flow cytometry (reference value: 7%); format: functional
[17] = Cell cycle arrest in human H460 cells assessed as accumulation at G1 phase after 24 hrs using propidium iodide staining by flow cytometry; format: functional, cell-based; conditions: NCI-H460; method in brief: as §2
[18] = Cell cycle arrest in human H460 cells assessed as accumulation at sub-G1 phase at 2 uM after 24 hrs using propidium iodide staining by flow cytometry; format: functional, cell-based; conditions: NCI-H460; method in brief: as §2

| Structure (SMILES) | IC50 [1] | IC50 (PC-3) | Ratio IC50 (CCRF-CEM [2]) | IC50 (CCRF-CEM [3]) | IC50 (CCRF-CEM [4]) | IC50 (HCT-116) | IC50 [5] | Activity [6] | Activity (NCI-H460 [7]) | Activity (NCI-H460 [8]) | Activity (NCI-H460 [9]) | Activity (NCI-H460 [10]) | Activity (NCI-H460 [11]) | Activity (NCI-H460 [12]) | Activity [13] | Activity (NCI-H460 [14]) | Activity (NCI-H460 [15]) | Activity (NCI-H460 [16]) | Activity [17] | Activity [18] |
| --- | --- | --- | --- | --- | --- | --- | --- | --- | --- | --- | --- | --- | --- | --- | --- | --- | --- | --- | --- | --- |
| Cc1cc(Nc2ccc(F)cc2)c2cc(NC(=O)Nc3ccc(N(CCCl)CCCl)cc3)ccc2n1 | 2.37 µM | 7.16 µM | 26.19 | 11 µM | 0.42 µM | 1.06 µM | 1.01 µM |  |  |  |  |  |  |  |  |  |  |  |  |  |
| C#Cc1cccc(Nc2cc(C)nc3ccc(NC(=O)Nc4ccc(N(CCCl)CCCl)cc4)cc23)c1 | 1.13 µM | 1.17 µM | 9.55 | 4.49 µM | 0.47 µM | 0.59 µM | 0.7 µM |  |  |  |  |  |  |  |  |  |  |  |  |  |
| O=C(Nc1ccc(N(CCCl)CCCl)cc1)Nc1ccc2nc(-c3ccccc3)cc(Nc3cccc(Cl)c3)c2c1 | 2.35 µM | 2.13 µM | 2.19 | 4.55 µM | 2.07 µM | 3.69 µM | 2.26 µM |  |  |  |  |  |  |  |  |  |  |  |  |  |
| COc1cc(Nc2cc(C)nc3ccc(NC(=O)Nc4ccc(N(CCCl)CCCl)cc4)cc23)cc(OC)c1OC | 2.54 µM | 3.46 µM | >125 | > 100 µM | 0.8 µM | 1.81 µM | 3.74 µM |  |  |  |  |  |  |  |  |  |  |  |  |  |
| O=C(Nc1ccc(N(CCCl)CCCl)cc1)Nc1ccc2nc(-c3ccccc3)cc(Nc3ccc(F)c(Cl)c3)c2c1 | 5.39 µM | 8.86 µM | 2.59 | 7.07 µM | 2.72 µM | 3.58 µM | 7.81 µM |  |  |  |  |  |  |  |  |  |  |  |  |  |
| CNc1cc(C)nc2ccc(NC(=O)Nc3ccc(N(CCCl)CCCl)cc3)cc12 | 5.4 µM | 2.51 µM | >256 | > 100 µM | 0.39 µM | 1.28 µM | 9.37 µM |  |  |  |  |  |  |  |  |  |  |  |  |  |
| COc1cccc(Nc2cc(C)nc3ccc(NC(=O)Nc4ccc(N(CCCl)CCCl)cc4)cc23)c1 | 1.32 µM | 2.38 µM | 15.07 | 4.22 µM | 0.28 µM | 0.62 µM | 1.83 µM | Active |  |  |  |  |  |  |  |  |  |  |  |  |
| Cc1cccc(Nc2cc(-c3ccccc3)nc3ccc(NC(=O)Nc4ccc(N(CCCl)CCCl)cc4)cc23)c1 | 1.42 µM | 1.23 µM | 2.25 | 4.15 µM | 1.84 µM | 1.8 µM | 2.09 µM |  |  |  |  |  |  |  |  |  |  |  |  |  |
| Cc1cc(Nc2cccc(F)c2)c2cc(NC(=O)Nc3ccc(N(CCCl)CCCl)cc3)ccc2n1 | 1.09 µM | 1.49 µM | 13.68 | 9.58 µM | 0.7 µM | 0.74 µM | 0.86 µM |  |  |  |  |  |  |  |  |  |  |  |  |  |
| Cc1cc(Nc2cccc(C(F)(F)F)c2)c2cc(NC(=O)Nc3ccc(N(CCCl)CCCl)cc3)ccc2n1 | 1.48 µM | 1.42 µM | 10.1 | 5.96 µM | 0.59 µM | 0.62 µM | 0.85 µM |  |  |  |  |  |  |  |  |  |  |  |  |  |
| Cc1cc(Nc2ccc(F)c(Cl)c2)c2cc(NC(=O)Nc3ccc(N(CCCl)CCCl)cc3)ccc2n1 | 1.07 µM | 1.78 µM | 18.2 | 9.83 µM | 0.54 µM | 0.83 µM | 1.4 µM |  |  |  |  |  |  |  |  |  |  |  |  |  |
| Cc1cccc(Nc2cc(C)nc3ccc(NC(=O)Nc4ccc(N(CCCl)CCCl)cc4)cc23)c1 | 1.05 µM | 1.29 µM | 15 | 5.85 µM | 0.39 µM | 0.49 µM | 0.92 µM | Active |  |  |  |  |  |  |  |  |  |  |  |  |
| Cc1cc(Nc2cccc(Cl)c2)c2cc(NC(=O)Nc3ccc(N(CCCl)CCCl)cc3)ccc2n1 | 0.88 µM | 1.27 µM | 12.81 | 7.56 µM | 0.59 µM | 0.56 µM | 1.03 µM |  |  |  |  |  |  |  |  |  |  |  |  |  |
| Cc1cc(Nc2ccc(Br)cc2)c2cc(NC(=O)Nc3ccc(N(CCCl)CCCl)cc3)ccc2n1 | 1.35 µM | 1.75 µM | 18.33 | 9.53 µM | 0.52 µM | 0.8 µM | 0.91 µM |  |  |  |  |  |  |  |  |  |  |  |  |  |
| Cc1cc(Nc2ccc(F)c(Br)c2)c2cc(NC(=O)Nc3ccc(N(CCCl)CCCl)cc3)ccc2n1 | 1.28 µM | 1.32 µM | 25.45 | 10.2 µM | 0.4 µM | 0.63 µM | 0.82 µM |  |  |  |  |  |  |  |  |  |  |  |  |  |
| Cc1cc(Nc2ccc(Cl)cc2)c2cc(NC(=O)Nc3ccc(N(CCCl)CCCl)cc3)ccc2n1 | 1.31 µM | 1.36 µM | 11.21 | 8.18 µM | 0.73 µM | 0.77 µM | 0.84 µM |  |  |  |  |  |  |  |  |  |  |  |  |  |
| CC[C@]1(O)C[C@@H]2CN(CCc3c([nH]c4ccccc34)[C@@](C(=O)OC)(c3cc4c(cc3OC)N(C)[C@H]3[C@@](O)(C(=O)OC)[C@H](OC(C)=O)[C@]5(CC)C=CCN6CC[C@]43[C@@H]65)C2)C1 [VINBLASTINE] |  |  | 300 | 0.87 µM | 0.0029 µM |  |  |  |  |  |  |  |  |  |  |  |  |  |  |  |
| Cc1cc(Nc2cccc(Br)c2)c2cc(NC(=O)Nc3ccc(N(CCCl)CCCl)cc3)ccc2n1 | 0.77 µM | 1.41 µM | 11.28 | 5.19 µM | 0.46 µM | 0.49 µM | 1.18 µM |  | 16.7% | 1.4% | 4.3% | 65.5% | 3.7% | 3.7% | Dose-dependent effect | 9.8% | 21.8% | 32.6% | Dose-dependent effect | Active |
| COc1cccc(Nc2cc(-c3ccccc3)nc3ccc(NC(=O)Nc4ccc(N(CCCl)CCCl)cc4)cc23)c1 | 2.13 µM | 2.21 µM | 3.43 | 2.71 µM | 0.79 µM | 1.35 µM | 1.89 µM |  |  |  |  |  |  |  |  |  |  |  |  |  |
| Cc1cc(Nc2ccccc2)c2cc(NC(=O)Nc3ccc(N(CCCl)CCCl)cc3)ccc2n1 | 1.73 µM | 1.49 µM | 26.15 | 11.5 µM | 0.44 µM | 0.83 µM | 1.37 µM |  |  |  |  |  |  |  |  |  |  |  |  |  |
